Laboratory results from ChEMBL document CHEMBL1123850, “Estrogenic affinity labels: synthesis, irreversible receptor binding, and bioactivity of aziridine-substituted hexestrol derivatives” (J Med Chem, 1987).
Blank lines part the entries; values can stand above or below the compound they belong to. Activity calls are given as the source filed them. No cut-off for these calls is given here.

How the values were obtained:
[1] = target: T1, Estrogen receptor (Ovis aries) (UniProt P49885+Q9TU15); assay: Time dependent irreversible binding to estrogen receptor by inactivation-exchange assay; Weak; type: protein assay
[2] = system: MCF7; assay: Effect on 10e-9 M estradiol stimulation of MCF-7 cell proliferation at 3x10E-7M; potent agonistic; type: functional, cell-based; conditions: Homo sapiens, filed as agonist
[3] = target: T1, Estrogen receptor (Ovis aries); assay: Time dependent irreversible binding to estrogen receptor by inactivation-exchange assay; Good; type: protein assay
[4] = system: MCF7; assay: Effect on 10e-9 M estradiol stimulation of MCF-7 cell proliferation at 10e-8 M; type: functional, cell-based; conditions: Homo sapiens, filed as agonist
[5] = system: MCF7; assay: Effect on 10e-9 M estradiol stimulation of MCF-7 cell proliferation at 3x10E-8M; Agonistic; type: functional, cell-based; conditions: Homo sapiens, filed as agonist
[6] = system: MCF7; assay: Effect on 10e-9 M estradiol stimulation of MCF-7 cell proliferation at 3x10E-7M;weak agonistic; type: functional, cell-based; conditions: Homo sapiens, filed as partial agonist
Procedure, shortened: (§1)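 MCF-7 human breast cancer cells kept 1 week in phenol red-free IMEM with 5% charcoal dextran-treated calf serum, then seeded at ca. 0.5 x 10^5 cells/flask. Next day switched to phenol red- and insulin-free medium holding compound, estradiol (10^-9 M), hydroxytamoxifen or 0.1% ethanol vehicle, renewed every 48 h. Cells counted after 8 days. Agonism is growth relative to estradiol; antagonism is suppression of estradiol-stimulated growth.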

[7] = system: MCF7; assay: Effect on 10e-9 M estradiol stimulation of MCF-7 cell proliferation at 3E-7M: Weak antagonistic; type: functional, cell-based; conditions: Homo sapiens, filed as antagonist
[8] = target: T1, Estrogen receptor (Ovis aries); assay: Time dependent irreversible binding to estrogen receptor by inactivation-exchange assay; No; type: protein assay
[9] = system: MCF7; assay: Effect on 10e-9 M estradiol stimulation of MCF-7 cell proliferation at 4x10E-8M; Agonist; type: functional, cell-based; conditions: Homo sapiens, filed as agonist
[10] = system: MCF7; assay: Effect on 10e-9 M estradiol stimulation of MCF-7 cell proliferation at 3x10E-7M; very weak; type: functional, cell-based; conditions: Homo sapiens; procedure, shortened: as §1
[11] = system: MCF7; assay: Effect on 10e-9 M estradiol stimulation of MCF-7 cell proliferation at 4x10E-8M; Agonistic; type: functional, cell-based; conditions: Homo sapiens, filed as agonist; procedure, shortened: as §1

Structure (SMILES): CC[C@H](c1ccc(O)cc1)[C@@H](C(=O)OCCN1CC1)c1ccc(O)cc1
- Irreversible binding [1]: Partially active
- Activity [2]: Agonist

Structure (SMILES): CC[C@H](c1ccc(O)cc1)[C@@H](C(=O)CCCCN1CC1)c1ccc(O)cc1
- Irreversible binding [3]: Time-dependent effect
- Activity [4]: Agonist

Structure (SMILES): CC[C@H](c1ccc(O)cc1)[C@@H](CSCCCN1CC1)c1ccc(O)cc1
- Irreversible binding [3]: Time-dependent effect
- Activity [5]: Agonist

Structure (SMILES): CC[C@H](c1ccc(O)cc1)[C@@H](C(=O)CCCCN(C)C)c1ccc(O)cc1
- Activity [6]: Partial agonist

Structure (SMILES): CC[C@H](c1ccc(O)cc1)[C@@H](C(=O)OCCCN1CC1)c1ccc(O)cc1
- Irreversible binding [1]: Partially active
- Activity [2]: Agonist

Structure (SMILES): CC[C@H](c1ccc(O)cc1)[C@@H](CCCCN1CC1)c1ccc(O)cc1
- Irreversible binding [3]: Time-dependent effect
- Activity [7]: Partial antagonist

Structure (SMILES): CC[C@H](c1ccc(O)cc1)[C@@H](CSCCN1CC1)c1ccc(O)cc1
- Irreversible binding [8]: inactive
- Activity [9]: Agonist

Structure (SMILES): CC[C@H](c1ccc(O)cc1)[C@@H](CCCCN1CCNCC1)c1ccc(O)cc1
- Activity [10]: inactive

Structure (SMILES): CC[C@H](c1ccc(O)cc1)[C@@H](CSCCCN(C)C)c1ccc(O)cc1
- Activity [11]: Agonist

- Irreversible binding [8]: inactive
Structure (SMILES): CC[C@H](c1ccc(O)cc1)[C@@H](C(=O)N1CC1)c1ccc(O)cc1
- Activity [2]: Agonist
